# ChEMBL document CHEMBL1152368, “Synthesis, structure-activity relationships, and biological profiles of a dihydrobenzoxathiin class of histamine H(3) receptor inverse agonists” (Bioorg Med Chem Lett, 2009)
# Key:
# Histamine H4 receptor = Histamine H4 receptor (Homo sapiens, UniProt Q9H3N8); assay: Inhibition of human histamine H4 receptor
# Histamine H1 receptor = Histamine H1 receptor (Homo sapiens, UniProt P35367); assay: Inhibition of human histamine H1 receptor
# Histamine H3 receptor [1] = target: Histamine H3 receptor (Rattus norvegicus, UniProt Q9QYN8); assay: Displacement of [3H]R-alpha-methylhistamine from rat histamine H3 receptor by cell-based assay
# Outline: (§1)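 Radioligand binding with [³H]R-α-methylhistamine on membranes of CHO or HEK293 cells expressing human, rat or mouse H₃ receptor.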
# Histamine H3 receptor [2] = target: Histamine H3 receptor (Mus musculus, UniProt P58406); assay: Displacement of [3H]R-alpha-methylhistamine from mouse histamine H3 receptor by cell-based assay; outline: as §1
# Histamine H2 receptor = Histamine H2 receptor (Homo sapiens, UniProt P25021); assay: Inhibition of human histamine H2 receptor
# Sequence of Histamine H2 receptor (P25021 whole entry): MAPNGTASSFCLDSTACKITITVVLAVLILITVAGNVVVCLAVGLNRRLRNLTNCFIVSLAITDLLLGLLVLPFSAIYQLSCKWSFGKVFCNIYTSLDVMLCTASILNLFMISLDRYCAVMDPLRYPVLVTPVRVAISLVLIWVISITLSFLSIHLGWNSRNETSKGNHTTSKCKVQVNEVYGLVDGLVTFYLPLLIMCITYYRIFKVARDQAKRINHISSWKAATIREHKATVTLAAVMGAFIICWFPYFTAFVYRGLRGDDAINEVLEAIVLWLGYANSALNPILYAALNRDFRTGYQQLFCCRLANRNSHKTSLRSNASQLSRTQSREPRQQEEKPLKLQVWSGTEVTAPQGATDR
# Sequence of Histamine H4 receptor (Q9H3N8 whole entry): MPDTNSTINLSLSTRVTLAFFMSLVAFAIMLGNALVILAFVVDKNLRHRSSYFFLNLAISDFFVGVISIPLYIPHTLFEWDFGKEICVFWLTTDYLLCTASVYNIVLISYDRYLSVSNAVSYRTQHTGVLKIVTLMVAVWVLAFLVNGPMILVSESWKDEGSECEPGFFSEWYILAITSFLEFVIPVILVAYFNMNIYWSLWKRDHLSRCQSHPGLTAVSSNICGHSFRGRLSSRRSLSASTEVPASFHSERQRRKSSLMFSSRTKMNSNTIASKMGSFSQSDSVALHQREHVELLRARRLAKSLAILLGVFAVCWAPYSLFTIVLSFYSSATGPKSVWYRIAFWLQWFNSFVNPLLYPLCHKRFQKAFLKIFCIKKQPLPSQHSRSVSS
# Sequence of Histamine H3 receptor (Mus musculus, UniProt P58406) (P58406 whole entry): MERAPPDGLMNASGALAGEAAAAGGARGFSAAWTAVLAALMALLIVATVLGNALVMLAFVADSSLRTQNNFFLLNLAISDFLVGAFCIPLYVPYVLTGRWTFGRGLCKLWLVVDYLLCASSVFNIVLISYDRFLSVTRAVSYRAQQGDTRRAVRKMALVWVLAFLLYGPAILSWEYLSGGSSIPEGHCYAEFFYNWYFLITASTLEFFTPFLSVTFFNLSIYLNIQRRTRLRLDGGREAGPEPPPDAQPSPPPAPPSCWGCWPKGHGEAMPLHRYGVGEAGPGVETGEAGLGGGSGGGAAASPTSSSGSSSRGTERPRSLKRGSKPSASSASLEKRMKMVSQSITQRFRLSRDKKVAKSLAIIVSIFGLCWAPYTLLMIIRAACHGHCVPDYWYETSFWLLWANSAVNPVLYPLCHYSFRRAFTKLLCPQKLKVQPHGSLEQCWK
# Sequence of Histamine H3 receptor (Rattus norvegicus, UniProt Q9QYN8) (Q9QYN8 whole entry): as the sequence (P58406 whole entry) above, with A15T, T286A, G290A, H387R, V389I counted along it
# Sequence of Histamine H1 receptor (P35367 whole entry): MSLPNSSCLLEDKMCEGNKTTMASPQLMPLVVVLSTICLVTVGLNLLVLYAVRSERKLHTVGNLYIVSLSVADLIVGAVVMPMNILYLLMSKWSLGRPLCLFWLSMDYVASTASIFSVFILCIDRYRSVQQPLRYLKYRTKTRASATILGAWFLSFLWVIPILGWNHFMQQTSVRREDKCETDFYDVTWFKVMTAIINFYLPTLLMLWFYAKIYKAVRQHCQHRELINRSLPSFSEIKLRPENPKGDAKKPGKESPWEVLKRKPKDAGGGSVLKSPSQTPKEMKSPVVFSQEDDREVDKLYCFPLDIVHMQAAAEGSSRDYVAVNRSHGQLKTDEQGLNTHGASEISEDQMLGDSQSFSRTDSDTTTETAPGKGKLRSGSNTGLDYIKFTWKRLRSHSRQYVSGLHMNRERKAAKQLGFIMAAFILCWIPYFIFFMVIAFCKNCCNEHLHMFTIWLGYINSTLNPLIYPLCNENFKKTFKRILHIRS
smiles,measurement,setting,value
COc1cccc2c1O[C@@H](c1ccc(OCCCN3CCCC3)cc1)[C@H](C)S2(=O)=O,IC50,Histamine H4 receptor,> 10 µM
same,IC50,Histamine H1 receptor,> 10 µM
same,Ki,Histamine H3 receptor [1],2.8 nM
same,Ki,Histamine H3 receptor [2],5.9 nM
same,IC50,Histamine H2 receptor,> 10 µM
